Assay results pooled from the literature.
Lines come from different studies, so protocols differ.
Target: Calcium/calmodulin-dependent protein kinase type IV (CAMK4, Homo sapiens, UniProt Q16566)
One construct used (Q16566 1-473): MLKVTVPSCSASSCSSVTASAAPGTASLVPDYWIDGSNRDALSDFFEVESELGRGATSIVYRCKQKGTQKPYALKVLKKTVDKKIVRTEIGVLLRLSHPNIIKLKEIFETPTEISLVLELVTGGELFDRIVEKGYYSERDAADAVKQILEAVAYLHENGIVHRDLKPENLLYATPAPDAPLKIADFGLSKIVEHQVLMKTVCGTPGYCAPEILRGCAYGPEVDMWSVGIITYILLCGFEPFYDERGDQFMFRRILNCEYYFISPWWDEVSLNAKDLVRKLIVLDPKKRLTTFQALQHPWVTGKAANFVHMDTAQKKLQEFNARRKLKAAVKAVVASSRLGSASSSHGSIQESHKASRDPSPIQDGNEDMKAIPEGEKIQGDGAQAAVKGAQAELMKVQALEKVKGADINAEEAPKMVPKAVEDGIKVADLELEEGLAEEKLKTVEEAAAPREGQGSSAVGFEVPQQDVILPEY

c1cncc(-c2cccc(Nc3nccc(NC4CCCCC4)n3)c2)c1 — remaining binding (binding, competition with immobilised ligand; 10 µM): 100%
CN(C)c1ncc(F)c(-c2cnn3ncccc23)n1 — remaining binding (binding; 1 µM): 100%
CCOC(=O)c1cc2cc(-c3cc(C(=O)NCc4ccc(C(=O)O)cc4)nn3C)ccc2[nH]1 — remaining binding (cell-free assay, competition with immobilised ligand; 0.1 µM): 95%
O=C(c1ccc(Nc2ncc(Cl)c(-c3cc4ccccc4s3)n2)cc1)N1CCC(N2CCCC2)CC1 — remaining binding (binding, competition with immobilised ligand; 1 µM): 100%
Cc1cc(-n2nc(Cc3cc(F)cc(C(F)(F)F)c3)nc2C)ccc1C(N)=O — remaining binding (cell-free assay, competition with immobilised ligand; 1 µM): 100%
COc1cnc(Nc2cccc(S(N)(=O)=O)c2)nc1N1CCN(c2ccccc2)CC1 — remaining binding (binding, competition with immobilised ligand; 1 µM): 100%
CN(CCCC(F)(F)F)c1nccc(-c2cnn3ncccc23)n1 — remaining binding (binding; 1 µM): 64%
CCN1CCN(Cc2ccc(C(=O)Nc3ccc(C)c(Oc4ccc5c(c4)CC(=O)N5)c3)cc2C(F)(F)F)CC1 — remaining binding (binding, competition with immobilised ligand; 1 µM): 100%
N[C@H]1CCN(c2nccc(-c3cnn4ncccc34)n2)C1 — remaining binding (binding; 1 µM): 100%
FC(F)(F)Oc1cccc(-c2cnc3ccc(-c4ccncc4)nn23)c1 — remaining binding (cell-free assay, competition with immobilised ligand; 5 µM): 100%
O=C(c1ccc(Nc2ncc(Cl)c(-c3ccc(Cl)s3)n2)cc1)N1CCC(N2CCCC2)CC1 — remaining binding (binding, competition with immobilised ligand; 1 µM): 100%
C=CC(=O)N1CCC(C(=O)NCC(=O)N2CCN(c3nc(-c4cnc(N)nc4C(F)F)nc(N4CCOCC4)n3)CC2)CC1 — remaining binding (binding, competition with immobilised ligand; 1 µM): 86%
C[C@H]1CCN(c2nccc(-c3cnn4ncccc34)n2)C1 — remaining binding (binding; 1 µM): 90%
O=C(Nc1c[nH]nc1C(=O)NC1CCNCC1)c1cc(F)cc(F)c1 — remaining binding (binding, competition with immobilised ligand; 1 µM): 100%
CC(C)(O)c1cncc(-c2nc3ccc(F)cc3n2C2CC2)c1 — remaining binding (cell-free assay, competition with immobilised ligand; 1 µM): 100%
O=C(NCCCN1CCOCC1)c1ccc(Nc2nccc(-c3cc4ccccc4s3)n2)cc1 — remaining binding (binding, competition with immobilised ligand; 1 µM): 100%
CS(=O)(=O)c1cc(C2(NC(=O)c3cncc4c3cnn4-c3ccc(F)cc3)CC2)ccn1 — remaining binding (cell-free assay, competition with immobilised ligand; 1 µM): 100%
CN(C)c1nccc(-c2cnn3ncccc23)n1 — remaining binding (binding; 1 µM): 100%
CNC(=O)Nc1ccc2c(c1)CC[C@@]21OC(=O)N(CC(=O)N(Cc2ccc(F)cc2)[C@@H](C)C(F)(F)F)C1=O — remaining binding (cell-free assay, competition with immobilised ligand; 1 µM): 75%
Cc1cnn2ncc(-c3ccnc(N(C)C)n3)c2c1 — remaining binding (binding; 1 µM): 86%
COc1ccc2c(O[C@@H]3C[C@H]4C(=O)N[C@]5(C(=O)O)CC5/C=C\CCCCC[C@H](NC(=O)OC5CCCC5)C(=O)N4C3)cc(-c3csc(NC(=O)C(C)C)n3)nc2c1C (stereo partly shown) — remaining binding (cell-free assay, competition with immobilised ligand; 1 µM): 95%
C[C@@H](c1ccc(-n2cnc3c(N)ncnc32)cc1)N1CCc2nn(C)c(Cc3ccccc3)c2C1=O — remaining binding (binding, competition with immobilised ligand; 0.1 µM): 100%
